ChEMBL document CHEMBL4406881, “Design, synthesis and biological evaluation of benzoylacrylic acid shikonin ester derivatives as irreversible dual inhibitors of tubulin and EGFR” (Bioorg Med Chem, 2019)
Calls of active or inactive are those of the source. The calls are words filed in the database; no cut-off is given here.

Key:
MCF7 = assay: Antiproliferative activity against human MCF7 cells assessed as reduction in cell viability after 24 hrs by MTT assay; type: functional, cell-based; details: MCF7, 24 h
Method in brief: (§1)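 MTT colorimetric assay. Cells in log phase in medium with 10% FBS were seeded at 10⁴ cells/well and left overnight at 37 °C, 5% CO₂ to reattach. Compounds were added at 0.1, 1, 10 and 100 μM in 10% FBS for 24 h. IC50 reported as mean ± SD of three independent experiments.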

A549 [1] = assay: Induction of apoptosis in human A549 cells assessed as caspase-3 cleavage expression at 2 to 8 uM after 24 hrs by Western blot analysis; type: functional, cell-based
Method in brief: (§2)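 Western blot of A549 cells treated for 24 h. Lysates in RIPA buffer were run on SDS-PAGE and transferred to PVDF. Primary antibody at 1:1000 overnight at 4 °C, secondary antibody at 1:3000-1:5000 for 1 h, ECL detection. Densitometry was normalised to GAPDH; mean ± S.E.M. from three independent experiments.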

A549 [2] = assay: Induction of apoptosis in human A549 cells assessed as early apoptotic cells at 8 uM after 24 hrs by Annexin-V/PI staining based flow cytometry analysis (reference value: 1.15%); type: functional
A549 [3] = assay: Cell cycle arrest in human A549 cells assessed as accumulation at S phase at 8 uM after 24 hrs by RNAse A/ PI staining based flow cytometric analysis (reference value: 17.23%); type: functional
Method in brief: (§3)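 A549 cells at 5.0×10^4 per well were grown 12 h at 37 °C. Treatment was 0, 2, 4 or 8 µM for 24 h, or 8 µM for 0, 12, 24 or 36 h. Cells were fixed in 70% ethanol at −20 °C for at least 12 h, then stained in PBS with 0.1 mg/mL RNase A and 5 µg/mL PI. At least 10,000 events per sample were collected by flow cytometry to give G0/G1, S and G2/M percentages.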

A549 [4] = assay: Cell cycle arrest in human A549 cells assessed as accumulation at G2/M phase at 8 uM after 24 hrs by RNAse A/ PI staining based flow cytometric analysis (reference value: 9.47%); type: functional; method in brief: as §3
A549 [5] = assay: Induction of apoptosis in human A549 cells assessed as early apoptotic cells at 8 uM after 12 hrs by Annexin-V/PI staining based flow cytometry analysis (reference value: 2.02%); type: functional
A549 [6] = assay: Induction of apoptosis in human A549 cells at 8 uM by Annexin-V/PI staining based flow cytometry analysis; type: functional, cell-based; details: TDE = time-dependent effect
Method in brief: (§4)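 A549 cells seeded overnight at 37 °C, 5% CO2, then exposed to 0, 2, 4, 8 or 12 µM for 24 h (dose series) or 8 µM for 0, 12, 24, 36 h (time series). Harvested, PBS-washed, stained with Annexin V-FITC and PI in binding buffer 15 min at room temperature in the dark, analysed by flow cytometry; three independent experiments.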

A549 [7] = assay: Induction of apoptosis in human A549 cells assessed as caspase-9 cleavage expression at 2 to 8 uM after 24 hrs by Western blot analysis; type: functional, cell-based; method in brief: as §2
A549 [8] = assay: Induction of apoptosis in human A549 cells assessed as high mitochondrial membrane potential at 4 uM after 12 hrs by JC-1 staining-based flow cytometric analysis (reference value: 90.6%); type: functional
Method in brief: (§5)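 JC-1 staining of A549 cells treated for 12 h. CCCP-treated wells, 20 min at 37 °C, served as positive control. Collected cells were incubated with JC-1 solution at 37 °C for 30 min, washed, and analysed by flow cytometry for the fraction with high ΔΨm and for PI-positive cells. Results are mean ± S.E.M. of three replicates.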

A549 [9] = assay: Induction of apoptosis in human A549 cells assessed as reduction in caspase-3 expression at 2 to 8 uM after 24 hrs by Western blot analysis; type: functional, cell-based
Method in brief: (§6)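 A549 cells in 6-well plates were lysed in RIPA buffer with protease inhibitors on ice for 30 min and cleared at 4 °C. Protein was quantified by BCA, run on SDS-PAGE and transferred to PVDF. Membranes were blocked with milk, probed with primary antibody (1:1000) overnight at 4 °C, then secondary antibody (1:3000-1:5000) 1 h at RT. Detection by ECL; band densitometry normalised to GAPDH (β-actin also used). Three independent experiments.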

A549 [10] = assay: Induction of apoptosis in human A549 cells assessed as reduction in Bcl-2 expression at 2 to 8 uM after 24 hrs by Western blot analysis; type: functional, cell-based; method in brief: as §6
A549 [11] = assay: Induction of apoptosis in human A549 cells assessed as viable cells at 4 uM after 24 hrs by Annexin-V/PI staining based flow cytometry analysis (reference value: 91.4%); type: functional; details: A549, 24 h, read-out: Activity; method in brief: as §4
A549 [12] = assay: Induction of apoptosis in human A549 cells assessed as high mitochondrial membrane potential at 8 uM after 12 hrs by JC-1 staining-based flow cytometric analysis (reference value: 90.6%); type: functional; method in brief: as §5
A549 [13] = assay: Cell cycle arrest in human A549 cells assessed as accumulation at G1 phase at 8 uM after 36 hrs by RNAse A/ PI staining based flow cytometric analysis (reference value: 67.69%); type: functional; method in brief: as §3
[14] = biological target: Epidermal growth factor receptor (Homo sapiens, UniProt P00533); assay: Inhibition of EGFR signalling in human A549 cells assessed as reduction in AKT phosphorylation after 24 hrs by Western blot analysis; type: cell-based; method in brief: as §6
Epidermal growth factor receptor, sequence (P00533 whole entry): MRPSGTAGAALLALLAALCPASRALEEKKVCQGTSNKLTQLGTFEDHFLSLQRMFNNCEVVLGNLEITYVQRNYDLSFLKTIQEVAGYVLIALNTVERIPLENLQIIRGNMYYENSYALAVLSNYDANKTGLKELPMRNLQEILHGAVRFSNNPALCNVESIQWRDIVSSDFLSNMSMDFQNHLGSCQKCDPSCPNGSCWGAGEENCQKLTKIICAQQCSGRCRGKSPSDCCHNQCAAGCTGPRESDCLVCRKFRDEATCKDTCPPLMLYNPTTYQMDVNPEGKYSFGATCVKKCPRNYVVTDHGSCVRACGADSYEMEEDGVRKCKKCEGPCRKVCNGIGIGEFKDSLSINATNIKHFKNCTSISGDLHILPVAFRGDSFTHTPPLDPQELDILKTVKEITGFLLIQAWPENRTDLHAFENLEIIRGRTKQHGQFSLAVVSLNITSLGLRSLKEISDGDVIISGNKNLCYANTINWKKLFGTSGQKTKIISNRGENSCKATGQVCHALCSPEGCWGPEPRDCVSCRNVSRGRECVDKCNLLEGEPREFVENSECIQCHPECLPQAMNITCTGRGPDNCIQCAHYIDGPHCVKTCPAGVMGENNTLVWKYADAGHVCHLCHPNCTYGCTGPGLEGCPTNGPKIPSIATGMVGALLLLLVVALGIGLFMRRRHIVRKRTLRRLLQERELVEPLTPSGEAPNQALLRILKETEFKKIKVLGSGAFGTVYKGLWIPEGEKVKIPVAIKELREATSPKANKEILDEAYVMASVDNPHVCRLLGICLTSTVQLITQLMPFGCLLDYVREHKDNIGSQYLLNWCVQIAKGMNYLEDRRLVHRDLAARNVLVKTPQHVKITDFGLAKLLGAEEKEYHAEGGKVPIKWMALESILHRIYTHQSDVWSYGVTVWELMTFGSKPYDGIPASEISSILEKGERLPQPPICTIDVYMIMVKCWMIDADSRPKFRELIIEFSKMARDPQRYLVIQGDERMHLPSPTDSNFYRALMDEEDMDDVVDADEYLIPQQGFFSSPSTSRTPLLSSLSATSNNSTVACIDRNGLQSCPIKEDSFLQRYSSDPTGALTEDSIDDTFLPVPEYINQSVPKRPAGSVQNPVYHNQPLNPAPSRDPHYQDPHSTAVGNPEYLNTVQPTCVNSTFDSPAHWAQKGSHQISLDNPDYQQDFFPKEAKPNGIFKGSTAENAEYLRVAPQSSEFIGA

A549 [15] = assay: Induction of apoptosis in human A549 cells assessed as late apoptotic cells at 8 uM after 24 hrs by Annexin-V/PI staining based flow cytometry analysis (reference value: 6.55%); type: functional; method in brief: as §4
A549 [16] = assay: Induction of apoptosis in human A549 cells assessed as low mitochondrial membrane potential at 4 uM after 12 hrs by JC-1 staining-based flow cytometric analysis (reference value: 6.3%); type: functional
A549 [17] = assay: Antitumor activity against ip dosed human A549 cells xenografted in Balb/c mouse assessed as inhibition of tumor volume by measuring fold reduction at 4 mg/kg, ip administered once every two days for 32 days relative to untreated control; type: functional
Method in brief: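 Female BALB/c nude mice, 5-6 weeks old, injected in the flank with 6×10^6 A549 cells in 0.1 mL ice-cold PBS. After two weeks, tumours averaging 90 mm³ were allocated by volume to 5 groups of n = 8. Drugs in DMSO were given ip once every two days, 16 doses in total; a DMSO vehicle group served as control. Tumour volume (L×S²/2) and body weight were recorded every two days; mice were killed on day 32.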

A549 [18] = assay: Induction of apoptosis in human A549 cells assessed as necrotic cells after at 12 uM 24 hrs by Annexin-V/PI staining based flow cytometry analysis (reference value: 1.81%); type: functional; method in brief: as §4
A549 [19] = assay: Antimigratory activity against human A549 cells measured up to 48 hrs by phase contrast microscopic based wound healing assay; type: functional, cell-based
Method in brief: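 A549 monolayer seeded at 2×10^5 cells per cm² overnight, incubated 24 h, then scratched with a micropipette tip. The same cell-free area was imaged by phase-contrast microscopy at 0, 24 and 48 h. Wound area was outlined by image analysis to quantify the reduction in cell-free space; n = 3.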

NCI-H460 = assay: Antiproliferative activity against human H460 cells assessed as reduction in cell viability after 24 hrs by MTT assay; type: functional, cell-based; details: NCI-H460, 24 h; method in brief: as §1
A549 [20] = assay: Cell cycle arrest in human A549 cells assessed as accumulation at G2/M phase at 4 uM after 24 hrs by RNAse A/ PI staining based flow cytometric analysis (reference value: 9.47%); type: functional; method in brief: as §3

## CC(C)=CC[C@@H](OC(=O)/C=C\C(=O)c1ccc(F)cc1)C1=CC(=O)c2c(O)ccc(O)c2C1=O
MCF7
  IC50: 8.9 µM
A549 [1]
  Activity: Active
A549 [2]
  Activity: 35.6%
A549 [3]
  Activity: 19.66%
A549 [4]
  Activity: 33.01%
A549 [5]
  Activity: 8.92%
A549 [6]
  Activity: Tde
A549 [7]
  Activity: Active
A549 [8]
  Activity: 67.8%
A549 [9]
  Activity: Active
A549 [10]
  Activity: Active
A549 [11]
  viability at 4 µM: 71.7%
A549 [12]
  Activity: 55.8%
A549 [13]
  Activity: 30.88%
[14]
  inhibition: Dose-dependent effect
A549 [15]
  Activity: 27.5%
A549 [16]
  Activity: 27.9%
A549 [17]
  fold change (FC): 6
A549 [18]
  Activity: 4.16%
A549 [19]
  inhibition: Dose-dependent effect
NCI-H460
  IC50: 5.61 µM
A549 [20]
  Activity: 21.03%
